The text below walks through data of publication PMC4179762 (Drug Design, Development and Therapy, 2014).

The target of assay [1] is T1, hH3R (Homo sapiens, UniProt Q9Y5N1). In words: Metric analyses. Conditions: LELP=clogP/LE.
The target in assay [2] is T2, hH4R (Homo sapiens, UniProt Q9H3N8). In words: Metric analyses. Conditions: LELP=clogP/LE.
Assay [3] deals with T1, hH3R. In words: hH3R radioligand competition binding assay. The essentials: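 HEK-293 membranes stably expressing hH3R, sonicated at 4°C, in 12.5 mM MgCl2/100 mM NaCl/75 mM Tris-HCl pH 7.4; 20–25 μg/well. […] Unlabeled histamine defined non-specific binding. PEI-treated GF/B filtration, scintillation counting, nonlinear fit; Ki by Cheng–Prusoff.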
(In general: In a radioligand displacement assay an active substance lowers the binding of a labelled ligand.)

Assay [4] addresses T2, hH4R. Description: hH4R radioligand competition binding assay. Conditions: compared to compound 3. The essentials:
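Sf9 membranes co-expressing hH4R with Gαi2 and Gβ1γ2, pelleted (16,000 g, 10 min, 4°C) into 12.5 mM MgCl2/1 mM EDTA/75 mM Tris-HCl pH 7.4; 35 μg/well. Incubated 60 min, 25°C, shaking, with 10 nM [3H]histamine and seven test concentrations (0.1 nM–100 μM), triplicate. Non-specific binding with 100 μM histamine. PEI-treated GF/B filtration, scintillation counting; Ki by Cheng–Prusoff.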

Assay [5] deals with T1, hH3R. Description: hH3R saturation binding experiments with [3H]Nα-methylhistamine.

T1 sequence (Q9Y5N1 whole entry): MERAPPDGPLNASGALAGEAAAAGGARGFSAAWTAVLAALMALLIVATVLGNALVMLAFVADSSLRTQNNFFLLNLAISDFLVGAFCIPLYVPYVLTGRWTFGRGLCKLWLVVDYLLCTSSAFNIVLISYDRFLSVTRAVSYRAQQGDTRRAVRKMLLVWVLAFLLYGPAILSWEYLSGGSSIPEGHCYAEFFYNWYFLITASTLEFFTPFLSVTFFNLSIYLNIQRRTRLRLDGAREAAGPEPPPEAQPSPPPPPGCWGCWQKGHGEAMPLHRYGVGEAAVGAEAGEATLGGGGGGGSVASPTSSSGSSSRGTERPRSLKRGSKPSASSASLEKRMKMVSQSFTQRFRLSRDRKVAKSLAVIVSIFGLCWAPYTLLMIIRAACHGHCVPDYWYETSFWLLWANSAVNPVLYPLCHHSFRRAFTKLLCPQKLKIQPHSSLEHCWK
T2 sequence (Q9H3N8 whole entry): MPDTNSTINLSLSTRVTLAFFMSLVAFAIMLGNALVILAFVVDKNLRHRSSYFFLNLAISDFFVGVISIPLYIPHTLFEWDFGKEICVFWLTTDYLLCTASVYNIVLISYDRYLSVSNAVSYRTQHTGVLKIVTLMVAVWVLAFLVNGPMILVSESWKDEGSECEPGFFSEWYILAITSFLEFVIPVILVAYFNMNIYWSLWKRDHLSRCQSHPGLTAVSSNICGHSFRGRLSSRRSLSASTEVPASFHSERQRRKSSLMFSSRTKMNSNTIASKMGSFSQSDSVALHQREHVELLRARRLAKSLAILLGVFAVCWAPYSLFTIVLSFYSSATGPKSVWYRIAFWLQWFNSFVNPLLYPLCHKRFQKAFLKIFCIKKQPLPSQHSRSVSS

In the case of `CN1CCN(CCCOc2ccc(Nc3nccc(NCc4ccccc4)n3)cc2)CC1` [Compound 6, N^4-benzyl-N^2-(4-(3-(4-methylpiperazin-1-yl)propoxy)phenyl)pyrimidin-2,4-diamine], at hH3R [1], the “LELP (hH3R)” value stood at 13.55. For the same compound, at hH4R [2], the “LELP (hH4R)” value was 17.82.

On to “6-(4-methylpiperazin-1-yl)-N-(4-(3-(piperidin-1-yl)propoxy)benzyl)pyrimidin-2,4-diamine [Compound 4]”, for which the “LELP (hH4R)” value on hH4R [2] turned out to be 13.11. Moreover, at hH3R [3] (compared to compound 3), the “fold weaker affinity for hH3Rs” value is listed as approximately 5 ×. Also, the “fold higher affinity for hH4Rs” value at hH4R [4] stood at 3 ×.

Turning to `CN1CCN(c2cc(Nc3ccc(OCCCN4CCCCC4)cc3)nc(N)n2)CC1` [Compound 3, 6-(4-methylpiperazin-1-yl)-N^4-(4-(3-(piperidin-1-yl)propoxy)phenyl)pyrimidin-2,4-diamine], the “LELP (hH4R)” value on hH4R [2] amounted to 15.17. The “fold increased affinity for hH3R” value on hH3R [3] (vs compound 2) was 49 ×.

Regarding `c1ccc(CNc2ccnc(Nc3ccc(OCCCN4CCCCC4)cc3)n2)cc1` [Compound 5, N^4-benzyl-N^2-(4-(3-(piperidin-1-yl)propoxy)phenyl)pyrimidin-2,4-diamine], the “LELP (hH3R)” value at hH3R [1] is reported as 12.79. For the same compound, at hH4R [2], the “LELP (hH4R)” value turned out to be 23.57. Besides, the “Ratio hH4R/hH3R” value at hH3R [3] (receptor subtype selectivity, Ki hH4R / Ki hH3R) is reported as “more than 6,500”.

With `[3H]CNCCc1cnc[nH]1` [[^3H] N^α-MeHA, [^3H]N^α-methylhistamine], the “pKd of radioligand at hH3R” value on hH3R [5] (HEK-293 membranes) worked out at 8.53±0.01.

In the case of `CNCCc1cnc[nH]1` [[^3H] N^α-MeHA, [^3H]N^α-methylhistamine], the Kd (as a rule, the concentration at which binding is half-saturated) at hH3R [5] (read-out: Kd value of radioligand at hH3R, HEK-293 membranes) is 2.98 nM.
